Test results taken from ChEMBL document CHEMBL1128459, “Characterization of potent and selective antagonists at postsynaptic 5-HT1A receptors in a series of N4-substituted arylpiperazines” (J Med Chem, 1995).

Assays:
[1] = target: T1, D(2) dopamine receptor (Rattus norvegicus, UniProt P61169); assay: In vitro binding affinity towards Dopamine receptor D2 in rat striatum was determined using [3H]spiperone as radioligand; assay type: tissue-based
Method in brief: (§1)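 Rat striatal membranes (1/300 wt/vol), no preincubation, in 50 mM Tris pH 7.4 with CaCl2, ascorbic acid, 5 mM KCl, 1 mM MgCl2 and 120 mM NaCl. Ligand 0.2 nM [3H]spiperone, with 100 nM ketanserin masking 5-HT2A sites; raclopride defined nonspecific binding. Incubation 30 min at 37 °C, then filtration. pKi derived from regression-based IC50.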

[2] = test system: Rattus norvegicus; assay: Compound after subcutaneous administration was evaluated for antagonist activity against hypothermia induced by 8-hydroxy -DPAT in rat; assay type: functional; details: sc, read-out: ID50 (the source's name)
Method in brief: (§2)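 Male Wistar rats (200-220 g) had rectal temperature taken, then received the test drug sc in distilled water (1.0 mL/kg). After 30 min they got 8-OH-DPAT 0.16 mg/kg sc, and temperature was remeasured 30 min later. Change from basal was scored.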

[3] = test system: Rattus norvegicus; assay: Minimum effective agonist dose administered subcutaneously; assay type: functional; details: sc, read-out: MED
Method in brief: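 Male Wistar rats (200-220 g) were given the test drug alone sc in water (1.0 mL/kg), with vehicle reinjected at 30 min. Rectal temperature change from basal was measured 60 min after the first injection. MED for hypothermia was set against vehicle by ANOVA with Dunnett's test, P < 0.05.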

[4] = test system: Rattus norvegicus; assay: Minimum effective antagonist dose administered subcutaneously; assay type: functional; details: sc, read-out: MED; method in brief: as §2
[5] = species: Rattus norvegicus; assay: Maximum agonist effect (% effect) expressed relative to 8-hydroxy-DPAT (100%); assay type: functional
Method in brief: (§3)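 In the rat rectal-temperature model (sc dosing, 8-OH-DPAT 0.16 mg/kg sc for antagonism), the maximal percentage of induced hypothermia (agonist) and of block of 8-OH-DPAT hypothermia (antagonist) was recorded. Each value is given with the dose at which it was reached.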

[6] = species: Rattus norvegicus; assay: Maximum antagonist effect (% effect) expressed relative to 8-hydroxy-DPAT (100%); assay type: functional; method in brief: as §3
[7] = target: D(2) dopamine receptor (Rattus norvegicus) (UniProt P61169)
Sequence of D(2) dopamine receptor (Rattus norvegicus) (P61169 whole entry): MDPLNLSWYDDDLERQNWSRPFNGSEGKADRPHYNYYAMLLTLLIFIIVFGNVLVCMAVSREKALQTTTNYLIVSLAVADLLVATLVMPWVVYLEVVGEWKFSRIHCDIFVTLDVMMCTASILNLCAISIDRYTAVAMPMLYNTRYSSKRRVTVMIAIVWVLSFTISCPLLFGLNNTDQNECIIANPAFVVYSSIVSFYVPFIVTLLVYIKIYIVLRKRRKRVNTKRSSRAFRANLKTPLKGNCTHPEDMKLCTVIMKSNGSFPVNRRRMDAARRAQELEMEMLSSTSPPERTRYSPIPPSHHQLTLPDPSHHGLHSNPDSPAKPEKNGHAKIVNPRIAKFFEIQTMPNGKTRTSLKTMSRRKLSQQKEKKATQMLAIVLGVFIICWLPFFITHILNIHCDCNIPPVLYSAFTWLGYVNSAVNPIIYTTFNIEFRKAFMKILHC

[8] = target: 5-hydroxytryptamine receptor 1B (Rattus norvegicus, UniProt P28564); assay: Binding affinity at 5-hydroxytryptamine 1B receptor
Sequence of 5-hydroxytryptamine receptor 1B (P28564 whole entry): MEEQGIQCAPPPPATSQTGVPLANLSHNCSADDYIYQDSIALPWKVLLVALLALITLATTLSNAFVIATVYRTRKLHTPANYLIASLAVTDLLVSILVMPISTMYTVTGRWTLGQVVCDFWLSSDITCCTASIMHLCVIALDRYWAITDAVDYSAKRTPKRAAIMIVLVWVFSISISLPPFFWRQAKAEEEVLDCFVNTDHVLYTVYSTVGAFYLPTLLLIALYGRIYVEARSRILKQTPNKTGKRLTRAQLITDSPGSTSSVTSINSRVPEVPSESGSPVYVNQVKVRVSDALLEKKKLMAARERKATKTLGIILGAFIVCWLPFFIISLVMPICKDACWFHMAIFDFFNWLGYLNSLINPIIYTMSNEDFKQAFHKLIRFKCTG
Method in brief: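 Rat frontal cortex membranes (1/40 wt/vol) were homogenized in 50 mM Tris pH 7.7 with pargyline, 4 mM CaCl2 and 0.1% ascorbic acid, then preincubated for 30 min at 37 °C. Labelled with 2.0 nM [3H]-5-HT, with 100 nM 8-OH-DPAT and 100 nM mesulergine masking 5-HT1A/5-HT2A sites; 5-CT defined nonspecific binding.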

[9] = Ratio of MED (agonist) to that of MED (antagonist) values.; assay type: functional
Method in brief: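 The MED for inducing hypothermia alone was divided by the MED for blocking 8-OH-DPAT (0.16 mg/kg sc) hypothermia. Both MEDs came from sc dosing in male Wistar rats and were tested against vehicle by ANOVA with Dunnett's test, P < 0.05.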

[10] = target: Serotonin 1a (5-HT1a) receptor/Adrenergic receptor alpha-1 (Rattus norvegicus) (UniProt P15823+P23944+P43140+P19327); assay: Ki ratio measured as the Ki values of alpha-1 adrenergic receptor to that of 5-hydroxytryptamine 1A receptor; assay type: protein assay
[11] = target: T2, Adrenergic receptor alpha-1 (Rattus norvegicus, UniProt P15823+P23944+P43140); assay: In vitro binding affinity towards Alpha-1 adrenergic receptor in rat cortex was determined using [3H]prazosin as radioligand
T2 sequence (P15823 whole entry): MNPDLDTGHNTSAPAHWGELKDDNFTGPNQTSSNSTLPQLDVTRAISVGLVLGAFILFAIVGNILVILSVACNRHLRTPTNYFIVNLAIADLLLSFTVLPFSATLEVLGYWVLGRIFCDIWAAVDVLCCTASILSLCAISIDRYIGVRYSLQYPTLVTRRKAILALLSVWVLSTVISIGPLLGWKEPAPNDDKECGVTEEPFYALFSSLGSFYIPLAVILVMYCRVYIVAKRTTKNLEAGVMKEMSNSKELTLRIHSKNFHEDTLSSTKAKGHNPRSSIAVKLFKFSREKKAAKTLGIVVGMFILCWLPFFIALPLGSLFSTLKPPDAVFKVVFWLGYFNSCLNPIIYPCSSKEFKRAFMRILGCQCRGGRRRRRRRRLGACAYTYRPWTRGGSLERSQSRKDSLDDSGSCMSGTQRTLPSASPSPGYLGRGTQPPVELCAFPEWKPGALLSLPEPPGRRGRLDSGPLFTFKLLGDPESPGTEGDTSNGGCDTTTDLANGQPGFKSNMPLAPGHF
T2 sequence (P23944 whole entry): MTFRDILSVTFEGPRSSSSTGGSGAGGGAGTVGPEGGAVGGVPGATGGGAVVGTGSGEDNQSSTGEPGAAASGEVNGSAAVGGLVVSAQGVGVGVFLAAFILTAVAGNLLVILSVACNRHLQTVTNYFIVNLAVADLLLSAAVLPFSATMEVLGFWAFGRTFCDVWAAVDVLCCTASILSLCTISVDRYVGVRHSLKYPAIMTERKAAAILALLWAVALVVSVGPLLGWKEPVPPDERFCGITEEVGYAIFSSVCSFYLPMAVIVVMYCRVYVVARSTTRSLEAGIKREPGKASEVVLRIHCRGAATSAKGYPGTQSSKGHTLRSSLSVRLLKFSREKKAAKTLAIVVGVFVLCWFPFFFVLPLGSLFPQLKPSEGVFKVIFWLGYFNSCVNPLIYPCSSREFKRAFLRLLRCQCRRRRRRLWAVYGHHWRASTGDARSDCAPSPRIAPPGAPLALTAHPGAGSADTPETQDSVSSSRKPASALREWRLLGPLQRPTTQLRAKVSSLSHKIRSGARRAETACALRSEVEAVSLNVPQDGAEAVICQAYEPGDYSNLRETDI
T2 sequence (P43140 whole entry): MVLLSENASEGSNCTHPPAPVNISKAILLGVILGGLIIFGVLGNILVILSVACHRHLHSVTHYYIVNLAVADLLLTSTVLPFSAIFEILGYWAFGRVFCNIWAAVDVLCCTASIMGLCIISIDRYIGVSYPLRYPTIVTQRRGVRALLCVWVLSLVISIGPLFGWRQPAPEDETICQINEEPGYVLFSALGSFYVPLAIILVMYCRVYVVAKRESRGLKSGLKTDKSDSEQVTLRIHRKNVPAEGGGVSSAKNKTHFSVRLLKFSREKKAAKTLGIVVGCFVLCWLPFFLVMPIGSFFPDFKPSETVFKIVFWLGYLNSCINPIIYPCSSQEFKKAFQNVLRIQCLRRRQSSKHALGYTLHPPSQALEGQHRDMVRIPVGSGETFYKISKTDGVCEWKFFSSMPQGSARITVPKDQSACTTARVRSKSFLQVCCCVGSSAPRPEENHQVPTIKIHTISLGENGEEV
Method in brief: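 Rat frontal cortex membranes (1/80 wt/vol), no preincubation, in 50 mM Tris pH 7.6 with 4 mM CaCl2 and 0.1% ascorbic acid. Ligand 0.2 nM [3H]prazosin, with phentolamine for nonspecific binding. Incubation 60 min at 25 °C, then filtration. IC50 obtained by regression and converted to pKi with radioligand Kd from saturation experiments.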

[12] = target: T3, 5-hydroxytryptamine receptor 1A (Rattus norvegicus, UniProt P19327); assay: Binding affinity at 5-hydroxytryptamine 1A receptor
T3 sequence (P19327 whole entry): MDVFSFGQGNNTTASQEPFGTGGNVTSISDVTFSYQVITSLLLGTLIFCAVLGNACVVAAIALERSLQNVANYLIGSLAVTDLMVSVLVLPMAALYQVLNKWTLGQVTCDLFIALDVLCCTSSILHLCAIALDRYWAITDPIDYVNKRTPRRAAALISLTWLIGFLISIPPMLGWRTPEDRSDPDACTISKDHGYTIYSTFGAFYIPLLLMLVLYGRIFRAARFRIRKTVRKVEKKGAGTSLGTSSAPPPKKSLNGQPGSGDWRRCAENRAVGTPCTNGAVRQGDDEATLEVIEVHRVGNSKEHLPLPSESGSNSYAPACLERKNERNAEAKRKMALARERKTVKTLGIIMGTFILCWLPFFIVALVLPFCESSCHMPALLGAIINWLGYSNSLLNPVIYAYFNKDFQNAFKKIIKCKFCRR
Method in brief: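 Rat hippocampal membranes (1/100 wt/vol) in 50 mM Tris pH 7.7 with 4 mM CaCl2, 0.1% ascorbic acid and pargyline. Membranes were spun at 25000g, preincubated 30 min at 37 °C and respun, then incubated with 0.4 nM [3H]-8-OH-DPAT for 30 min at 25 °C. 5-HT defined nonspecific binding, and samples were filtered on PEI-soaked GF/B. IC50 came from regression; pKi = −log[IC50/(1+[L]/Kd)].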

[13] = target: T1, D(2) dopamine receptor; assay: In vitro binding affinity towards Dopamine receptor D2 in rat striatum was determined using [3H]-spiperone as radioligand; assay type: tissue-based; method in brief: as §1
[14] = target: 5-hydroxytryptamine receptor 1A (Rattus norvegicus) (UniProt P19327); assay: Ki ratio measured as the Ki values of dopamine receptor to that of 5-hydroxytryptamine 1A receptor
[15] = target: T1, D(2) dopamine receptor; assay: In vitro binding affinity towards dopamine D2 receptor in rat striatum was determined using [3H]-spiperone as radioligand; assay type: tissue-based; method in brief: as §1
[16] = target: D(2) dopamine receptor (Rattus norvegicus) (UniProt P61169); assay: Inhibitory activity against methyl-phenidate-induced gnawing at dopamine D2 receptor in rat
Method in brief: (§4)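 Male Wistar rats (200-220 g) received the test drug sc in water (1.0 mL/kg), then methylphenidate 40.0 mg/kg ip 30 min later. Observation began 30 min after that. Gnawing bouts were counted in 10 s per minute (maximum 10) by a blinded observer.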

[17] = target: D(2) dopamine receptor (Rattus norvegicus) (UniProt P61169); assay: Inhibitory activity against methyl-phenidate-induced gnawing at dopamine receptor D2 in rat; method in brief: as §4

T1 sequence (P61169 whole entry): as the sequence (P61169 whole entry) above

COc1ccccc1N1CCN(CCCCN2C(=O)c3ccccc3C2=O)CC1 [NAN-190]
Ki [1]: 31.6 nM | ED50 [2]: 97 mg/kg | minimal effective dose [3]: 5 mg/kg | minimal effective dose [4]: 0.63 mg/kg | Max effect [5]: 100% | Max effect [6]: 56% | ID50 [7]: 10 mg/kg

c1ccc2c(c1)CC(N1CCN(c3cccc4c3OCCCO4)CC1)C2
Ki [8]: 1410 nM | Ki [1]: 195 nM | ED50 [2]: 5.18 mg/kg | minimal effective dose [3]: 10 mg/kg | minimal effective dose [4]: 5 mg/kg | Max effect [5]: 72% | Max effect [6]: 51% | Ratio [9]: 2 | Ki ratio [10]: 55 | Log Ki [11]: -6.68 | ID50 [7]: > 40 mg/kg

c1ccc2c(c1)CCC2CN1CCN(c2cccc3c2OCCO3)CC1 (stereo unspecified)
Ki [12]: 1.74 nM | Ki [8]: 200 nM | ED50 [2]: 1.32 mg/kg | minimal effective dose [3]: 10 mg/kg | minimal effective dose [4]: 0.63 mg/kg | Max effect [5]: 43% | Max effect [6]: 63% | Ratio [9]: 15.8 | Ki ratio [10]: 18.6 | Log Ki [11]: -7.75 | Ki [13]: 41.7 nM | ID50 [7]: > 40 mg/kg | Ki ratio [14]: 43.6

Clc1cccc2c1CC2CCN1CCN(c2cccc3c2OCCO3)CC1 (stereo unspecified)
Ki [12]: 2.24 nM | Ki [8]: 708 nM | Ki [15]: 60.3 nM | ED50 [2]: 1.13 mg/kg | minimal effective dose [3]: 40 mg/kg | minimal effective dose [4]: 1.25 mg/kg | Max effect [5]: 52% | Max effect [6]: 96% | Ratio [9]: 32 | Ki ratio [10]: 28.8 | Log Ki [11]: -7.19 | ID50 [7]: > 40 mg/kg

Clc1cccc2c1CC2CN1CCN(c2cccc3c2OCCO3)CC1 (stereo unspecified)
Ki [12]: 3.98 nM | Ki [8]: 550 nM | ID50 [16]: > 40 mg/kg | ED50 [2]: 0.8 mg/kg | minimal effective dose [3]: 40 mg/kg | minimal effective dose [4]: 0.63 mg/kg | Max effect [5]: 0% | Max effect [6]: 100% | Ratio [9]: 63.5

COc1cc2c(cc1OC)C(CCN1CCN(c3cccc4c3OCCO4)CC1)CC2 (stereo unspecified)
Ki [12]: 1.58 nM | Ki [8]: 676 nM | Ki [15]: 132 nM | ED50 [2]: 0.86 mg/kg | minimal effective dose [3]: > 40 mg/kg | minimal effective dose [4]: 2.5 mg/kg | Max effect [5]: 12% | Max effect [6]: 84% | Ratio [9]: > 16 | Ki ratio [10]: 9.8 | Log Ki [11]: -7.81 | ID50 [7]: 40 mg/kg

c1ccc2c(c1)CC2CCCCN1CCN(c2cccc3c2OCCO3)CC1 (stereo unspecified)
Ki [12]: 1.29 nM | Ki [8]: 631 nM | Ki [1]: 19.5 nM | ED50 [2]: 1.43 mg/kg | minimal effective dose [3]: > 10 mg/kg | minimal effective dose [4]: 5 mg/kg | Max effect [5]: 0% | Max effect [6]: 88% | Ratio [9]: > 2 | Ki ratio [10]: 17.8 | Log Ki [11]: -7.56 | ID50 [7]: > 40 mg/kg | Ki ratio [14]: 12.5

c1ccc2c(c1)CC2CCN1CCN(c2cccc3ccoc23)CC1 (stereo unspecified)
Ki [12]: 1.41 nM | Ki [8]: 1510 nM | ID50 [17]: > 40 mg/kg | ED50 [2]: 1.12 mg/kg | minimal effective dose [3]: > 40 mg/kg | minimal effective dose [4]: 1.25 mg/kg | Max effect [5]: 21% | Max effect [6]: 91% | Ratio [9]: > 32
